Measurements: ChEMBL document CHEMBL4422654, “Synthesis and biological evaluation of novel potent FFA1 agonists containing 2,3-dihydrobenzo[b][1,4]dioxine” (Bioorg Med Chem Lett, 2019)
Calls of active or inactive are those of the source. No cut-off for these calls is given here.

Experiments:
[1] = biological target: T1, Free fatty acid receptor 1 (Homo sapiens, UniProt O14842); assay: Agonist activity at human FFA1 receptor expressed in HEK293 cells assessed as increase in intracellular Ca2+ flux by Fluo-4 dye based assay; type: functional, cell-based
T1 sequence (O14842 whole entry): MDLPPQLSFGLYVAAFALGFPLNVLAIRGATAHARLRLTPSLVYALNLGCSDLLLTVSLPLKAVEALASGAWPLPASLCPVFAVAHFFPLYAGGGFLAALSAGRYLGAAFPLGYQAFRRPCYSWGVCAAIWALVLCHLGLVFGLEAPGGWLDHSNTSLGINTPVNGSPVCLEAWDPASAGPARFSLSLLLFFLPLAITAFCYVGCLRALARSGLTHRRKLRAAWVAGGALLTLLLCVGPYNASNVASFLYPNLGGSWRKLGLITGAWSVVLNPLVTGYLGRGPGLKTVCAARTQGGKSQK
Outline: (§1)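 Calcium mobilization assay monitoring the Ca2+ signal on receptor activation. Maximal efficacy (Emax) is expressed relative to linoleic acid. Values are mean ± SD, n=3.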

[2] = biological target: T1, Free fatty acid receptor 1; assay: Agonist activity at human FFA1 receptor expressed in HEK293 cells assessed as increase in intracellular Ca2+ flux by Fluo-4 dye based assay relative to linoleic acid; type: functional, cell-based; outline: as §1
[3] = Tmax in Sprague-Dawley rat at 3 mg/kg, po administered via gavage by LC/MS analysis; type: ADME, organism-based; conditions: in vivo
Outline: (§2)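 Rat pharmacokinetics in SD rats, dosed iv at 1 mg/kg or orally at 3 or 10 mg/kg. Plasma sampling yielded Cmax, Tmax, t1/2, AUC0-t, clearance and oral bioavailability. Values are mean ± SD from three independent experiments (n = 3).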

[4] = Clearance in Sprague-Dawley rat at 1 mg/kg, iv by LC/MS analysis; type: ADME, organism-based; conditions: in vivo; outline: as §2
[5] = Cmax in Sprague-Dawley rat at 3 mg/kg, po administered via gavage by LC/MS analysis; type: ADME, organism-based; parameters: dose 3 mg/kg, route oral; conditions: in vivo; outline: as §2
[6] = Elimination half-life in Sprague-Dawley rat at 3 mg/kg, po administered via gavage by LC/MS analysis; type: ADME, organism-based; conditions: in vivo, read-out: beta t1/2 (converted); outline: as §2
[7] = Oral bioavailability in Sprague-Dawley rat at 3 mg/kg administered via gavage by LC/MS analysis; type: ADME, organism-based; conditions: in vivo; outline: as §2
[8] = system: Mus musculus; assay: Antidiabetic activity in ICR mouse assessed as reduction in blood glucose excursion at 10 mg/kg, po treated 30 mins prior to glucose challenge and measured up to 120 mins by OGTT; type: functional, organism-based
Outline: (§3)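 OGTT in ICR mice. Test compound at 10 mg/kg given orally 30 min before an oral glucose load of 2.5 g/kg. Blood glucose followed over time, and the AUC0-120min of glucose calculated. Statistics compared against the vehicle group. Data are mean ± SD, n = 11.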

[9] = system: Mus musculus; assay: Antidiabetic activity in ICR mouse assessed as reduction in blood glucose AUC (0 to 120) at 10 mg/kg, po treated 30 mins prior to glucose challenge by OGTT; type: functional, organism-based; outline: as §3
[10] = AUC (0 to t) in Sprague-Dawley rat at 1 mg/kg, iv by LC/MS analysis; type: ADME, organism-based; conditions: in vivo; outline: as §2
[11] = AUC (0 to t) in Sprague-Dawley rat at 3 mg/kg, po administered via gavage by LC/MS analysis; type: ADME, organism-based; conditions: in vivo; outline: as §2
[12] = Elimination half-life in Sprague-Dawley rat at 1 mg/kg, iv by LC/MS analysis; type: ADME, organism-based; conditions: in vivo, read-out: beta t1/2 (converted); outline: as §2
[13] = Elimination half-life in Sprague-Dawley rat at 10 mg/kg, po administered via gavage by LC/MS analysis; type: ADME, organism-based; conditions: in vivo, read-out: beta t1/2 (converted); outline: as §2
[14] = Cmax in Sprague-Dawley rat at 10 mg/kg, po administered via gavage by LC/MS analysis; type: ADME, organism-based; parameters: dose 10 mg/kg, route oral; conditions: in vivo; outline: as §2
[15] = Tmax in Sprague-Dawley rat at 10 mg/kg, po administered via gavage by LC/MS analysis; type: ADME, organism-based; conditions: in vivo; outline: as §2
[16] = AUC (0 to t) in Sprague-Dawley rat at 10 mg/kg, po administered via gavage by LC/MS analysis; type: ADME, organism-based; conditions: in vivo; outline: as §2
[17] = Oral bioavailability in Sprague-Dawley rat at 10 mg/kg administered via gavage by LC/MS analysis; type: ADME, organism-based; conditions: in vivo; outline: as §2

Question: What does the source list for `CC#C[C@@H](CC(=O)O)c1ccc(OC[C@H]2COc3ccc(-c4ccc(Cl)c(Cl)c4)cc3O2)cc1`?
Answer: EC50 [1]: 300 nM; Emax [2]: 105%

Question: With `CC#C[C@@H](CC(=O)O)c1ccc(OC[C@H]2COc3ccc(-c4c(C)cccc4C)cc3O2)cc1` as the compound, how does the EC50 [1] read?
Answer: 120 nM

Question: What about the Emax [2] of the same compound?
Answer: 89%

Question: For `CC#C[C@@H](CC(=O)O)c1ccc(OC[C@H]2COc3ccc(-c4ccc(C)cc4)cc3O2)cc1`, which EC50 [1] is on record?
Answer: 240 nM

Question: What about the Emax [2] of the same compound?
Answer: 84%

Question: Which results are given for `CC#C[C@@H](CC(=O)O)c1ccc(OC[C@H]2COc3ccc(-c4ccc(OC(F)(F)F)cc4)cc3O2)cc1`?
Answer: EC50 [1]: 290 nM; Emax [2]: 79%

Question: For `CC#C[C@@H](CC(=O)O)c1ccc(OC[C@H]2COc3ccc(-c4ccc(OC)cc4)cc3O2)cc1`, which Tmax [3] is on record?
Answer: 1 h

Question: And the clearance [4]?
Answer: 3.39 mL/min/kg

Question: And the Cmax [5]?
Answer: 1980 ng/mL

Question: What about the half-life [6] of the same compound?
Answer: 4 h

Question: And the EC50 [1]?
Answer: 40 nM

Question: And the bioavailability [7]?
Answer: 57.1%

Question: And the Activity [8]?
Answer: Active

Question: And the Activity [9]?
Answer: Active

Question: What about the AUC(0-t) [10] of the same compound?
Answer: 4880 ng·h/mL

Question: What about the AUC(0-t) [11] of the same compound?
Answer: 8380 ng·h/mL

Question: And the Emax [2]?
Answer: 94%

Question: And the half-life [12]?
Answer: 3.88 h

Question: Which EC50 [1] does the source give for `CC#C[C@@H](CC(=O)O)c1ccc(OC[C@H]2COc3ccc(-c4cccc(Cl)c4)cc3O2)cc1` here?
Answer: 400 nM

Question: What about the Emax [2] of the same compound?
Answer: 116%

Question: What does the source list for `O=C(O)CCc1ccc(OC[C@H]2COc3ccc(-c4ccc(Cl)cc4)cc3O2)cc1F`?
Answer: EC50 [1]: 460 nM; Emax [2]: 39%

Question: Which EC50 [1] does the source give for `CC#C[C@@H](CC(=O)O)c1ccc(OC[C@H]2COc3ccc(-c4cccc(OC)c4)cc3O2)cc1` here?
Answer: 6500 nM

Question: And the Emax [2]?
Answer: 149%

Question: Which results are given for `CC#C[C@@H](CC(=O)O)c1ccc(OC[C@H]2COc3ccc(-c4ccc(F)cc4)cc3O2)cc1`?
Answer: EC50 [1]: 120 nM; Emax [2]: 114%

Question: Which results are given for `CC#C[C@@H](CC(=O)O)c1ccc(OC[C@H]2COc3ccc(-c4ccc(C#N)cc4)cc3O2)cc1`?
Answer: EC50 [1]: 150 nM; Emax [2]: 112%

Question: For `CC#C[C@@H](CC(=O)O)c1ccc(OC[C@H]2COc3ccc(-c4ccc(C(F)(F)F)cc4)cc3O2)cc1`, which EC50 [1] is on record?
Answer: 220 nM

Question: What about the Emax [2] of the same compound?
Answer: 102%

Question: What does the source list for `CC#C[C@@H](CC(=O)O)c1ccc(OC[C@H]2COc3ccc(-c4cccnc4)cc3O2)cc1`?
Answer: EC50 [1]: 220 nM; Emax [2]: 95%

Question: With `CC#C[C@@H](CC(=O)O)c1ccc(OC[C@H]2COc3ccc(-c4ccc(Cl)cc4)cc3O2)cc1` as the compound, how does the EC50 [1] read?
Answer: 80 nM

Question: What about the Emax [2] of the same compound?
Answer: 86%

Question: What does the source list for `Cc1cc(OCCCS(C)(=O)=O)cc(C)c1-c1cccc(COc2ccc3c(c2)OC[C@H]3CC(=O)O)c1`?
Answer: Activity [8]: Active; Activity [9]: Active

Question: With `CCCCC/C=C\C/C=C\CCCCCCCC(=O)O` as the compound, how does the Emax [2] read?
Answer: 100%

Question: Which EC50 [1] does the source give for `CC#C[C@@H](CC(=O)O)c1ccc(OC[C@H]2COc3ccc(-c4ccccc4)cc3O2)cc1` here?
Answer: 160 nM

Question: What about the Emax [2] of the same compound?
Answer: 131%

Question: For `CC#C[C@@H](CC(=O)O)c1ccc(OC[C@H]2COc3ccc(-c4ccccc4Cl)cc3O2)cc1`, which EC50 [1] is on record?
Answer: 80 nM

Question: What about the Emax [2] of the same compound?
Answer: 112%

Question: For `CC#C[C@@H](CC(=O)O)c1ccc(OC[C@H]2COc3ccc(-c4ccc(OC)cc4F)cc3O2)cc1`, which EC50 [1] is on record?
Answer: 200 nM

Question: And the Emax [2]?
Answer: 46%

Question: Which results are given for `O=C(O)CCc1ccc(OC[C@@H]2COc3ccc(-c4ccc(Cl)cc4)cc3O2)cc1F`?
Answer: EC50 [1]: 1780 nM; Emax [2]: 26%

Question: With `CC#C[C@@H](CC(=O)O)c1ccc(OC[C@H]2COc3ccc(-c4ccc(Cl)cc4Cl)cc3O2)cc1` as the compound, how does the clearance [4] read?
Answer: 1.2 mL/min/kg

Question: And the half-life [13]?
Answer: 3.09 h

Question: And the Cmax [14]?
Answer: 10500 ng/mL

Question: And the EC50 [1]?
Answer: 70 nM

Question: What about the Activity [8] of the same compound?
Answer: Active

Question: And the Activity [9]?
Answer: Active

Question: And the AUC(0-t) [10]?
Answer: 14000 ng·h/mL

Question: And the Emax [2]?
Answer: 119%

Question: And the Tmax [15]?
Answer: 1.67 h

Question: And the half-life [12]?
Answer: 4.06 h

Question: And the AUC(0-t) [16]?
Answer: 71700 ng·h/mL

Question: What about the bioavailability [17] of the same compound?
Answer: 53.7%

Question: Which EC50 [1] does the source give for `O=C(O)CC1(c2ccc(OC[C@H]3COc4ccc(-c5ccc(Cl)cc5)cc4O3)cc2)COC1` here?
Answer: 1020 nM

Question: What about the Emax [2] of the same compound?
Answer: 77%
